Eleven compounds from ChEMBL document CHEMBL2346574, “Evaluation of (Z)-2-((1-benzyl-1H-indol-3-yl)methylene)-quinuclidin-3-one analogues as novel, high affinity ligands for CB1 and CB2 cannabinoid receptors” (Bioorg Med Chem Lett, 2013) can be followed below.

pKi: −log10 of the molar value.

The target in one assay is Cannabinoid receptor 1 (Mus musculus, UniProt P47746). Kind of assay: Displacement of [3H]CP 55940 from CB1 receptor in mouse whole brain membrane homogenates after 90 mins by liquid scintillation counting. The class given is cell membranes. In outline: (§1)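 Competition binding with 0.2 nM [3H]CP-55,940 and 5 mM MgCl2, in triplicate per concentration, using 50 mM Tris with 0.05% BSA and 0.1% ethanol/0.1% DMSO. CB1 used mouse whole-brain membranes and CB2 used CHO-hCB2 membranes. […] GF/B filtration, ice-cold washes, scintillation counting. Specific binding taken as percent of no-competitor.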
Sequence of Cannabinoid receptor 1 (P47746 whole entry): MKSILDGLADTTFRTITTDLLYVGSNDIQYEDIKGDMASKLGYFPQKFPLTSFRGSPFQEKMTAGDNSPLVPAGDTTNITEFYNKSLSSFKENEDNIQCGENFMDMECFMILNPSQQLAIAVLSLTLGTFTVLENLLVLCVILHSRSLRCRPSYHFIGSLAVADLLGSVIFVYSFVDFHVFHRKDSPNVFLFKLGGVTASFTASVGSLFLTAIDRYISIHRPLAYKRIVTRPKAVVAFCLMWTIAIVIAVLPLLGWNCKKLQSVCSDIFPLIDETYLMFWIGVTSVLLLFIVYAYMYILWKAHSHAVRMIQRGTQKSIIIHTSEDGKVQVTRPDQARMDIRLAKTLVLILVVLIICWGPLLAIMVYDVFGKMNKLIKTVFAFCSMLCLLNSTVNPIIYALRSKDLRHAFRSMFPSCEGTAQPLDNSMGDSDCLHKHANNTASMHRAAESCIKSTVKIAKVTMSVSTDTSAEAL

A further assay has as its target Cannabinoid receptor 2 (Homo sapiens, UniProt P34972). Kind of assay: Displacement of [3H]CP 55940 from human CB2 receptor expressed in CHO cells after 90 mins by liquid scintillation counting. In kind it is cell-based. Summed up:
as §1
In general terms: Loss of bound radioactivity is the signal in a displacement assay; it reports binding, not function.

Assay [1] is described as follows: Selectivity ratio of Ki for CB1 receptor in mouse whole brain membrane homogenates to Ki for human CB2 receptor. The class given is cell membranes.

Sequence of Cannabinoid receptor 2 (P34972 whole entry): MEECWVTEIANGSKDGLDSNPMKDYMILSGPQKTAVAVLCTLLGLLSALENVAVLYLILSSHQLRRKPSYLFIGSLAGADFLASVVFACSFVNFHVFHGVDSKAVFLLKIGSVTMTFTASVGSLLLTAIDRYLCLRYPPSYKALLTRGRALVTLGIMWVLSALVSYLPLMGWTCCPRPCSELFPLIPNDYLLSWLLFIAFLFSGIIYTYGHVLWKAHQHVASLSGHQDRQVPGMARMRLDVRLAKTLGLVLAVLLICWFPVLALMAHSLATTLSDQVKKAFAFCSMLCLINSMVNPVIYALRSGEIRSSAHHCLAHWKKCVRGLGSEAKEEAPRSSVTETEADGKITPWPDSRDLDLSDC

Regarding `OC1/C(=C/c2cn(Cc3ccccc3)c3ccccc23)N2CCC1CC2` (racemic), the pKi – broadly, the negative decadic logarithm of the Ki, by convention in mol/L – at Cannabinoid receptor 1 was 6.27; at Cannabinoid receptor 2, 7.26.

On to `O=C1/C(=C/c2cn(Cc3ccc(Cl)cc3)c3ccccc23)N2CCC1CC2`, for which the values for the pKi on Cannabinoid receptor 1 and on Cannabinoid receptor 2 were 7.50 and 7.69, respectively.

On to `O=C1/C(=C/c2cn(Cc3ccccc3Br)c3ccccc23)N2CCC1CC2`, for which the negative-log Ki (pKi) on Cannabinoid receptor 1 was 6.20; at Cannabinoid receptor 2 it was 6.48.

In the case of `OC1/C(=C/c2cn(Cc3ccc(Cl)cc3)c3ccccc23)N2CCC1CC2` (racemic), the pKi at Cannabinoid receptor 1 was 7.07.

Take `COC(=O)c1ccc(Cn2cc(/C=C3/C(=O)C4CCN3CC4)c3ccccc32)cc1`: the results for the pKi at Cannabinoid receptor 1 and on Cannabinoid receptor 2 were 6.02 and 6.23, respectively.

With `O/N=C1/C(=C/c2cn(Cc3ccccc3)c3ccccc23)N2CCC1CC2`, the figures for the pKi on Cannabinoid receptor 1 and on Cannabinoid receptor 2 were 6.45 and 7.16, respectively.

As to `O=C1/C(=C/c2cn(Cc3ccccc3)c3ccccc23)N2CCC1CC2`, the negative logarithm of the Ki (pKi) at Cannabinoid receptor 1 is 6.87; on Cannabinoid receptor 2 it was 7.93.

Consider `O/N=C1/C(=C/c2cn(Cc3ccc(Cl)cc3)c3ccccc23)N2CCC1CC2`, for which the pKi on Cannabinoid receptor 1 was 7.02.

As for `O=C1/C(=C/c2cn(Cc3ccc(F)cc3)c3ccccc23)N2CCC1CC2`, the pKi at Cannabinoid receptor 1 was 8.03; on Cannabinoid receptor 2 it was 8.88.

With `N#Cc1ccc(Cn2cc(/C=C3/C(=O)C4CCN3CC4)c3ccccc32)cc1`, the negative logarithm of the Ki (pKi) was 7.26 at Cannabinoid receptor 1 and 6.94 on Cannabinoid receptor 2.

For the compound `COC(=O)c1ccc2c(/C=C3/C(=O)C4CCN3CC4)cn(Cc3ccccc3)c2c1`, the pKi on Cannabinoid receptor 1 is 7.07; at Cannabinoid receptor 2 it was 8.60. For the same compound, the Ratio Ki in assay [1] turned out to be 34.
